# High-throughput results (PubChem)
# rRNA inh HTS: selective bacterial rRNA inhibition in E. coli; E. coli WT GFP vs humanized-ribosome RFP mutants, fluorescence, 24 h; active compounds read low; DMSO median 0, no signal -100; GFP signal change (wild-type ribosome), % (test concentration not listed); actives 1.6% (n = 350,000);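 active means significant combined selectivity score with lowered wild-type GFP, culture density cut under 30%, mutant RFP and density less affected; inactive means any of these conditions unmet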
# E-selectin induc: induces E-selectin expression in human endothelial cells; P16581; HUVEC E-selectin immunofluorescence imaging; normalized: neutral wells 0, TNF-alpha wells 100; activation, % at 7.58 µM; actives 0.37% (n = 260,000); AID 686992;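 active means mean E-selectin-positive cell signal at least 10% of the positive control, reached in at least 60% of replicates, without over 20% cell loss; inconclusive means no rule given, readout overlaps actives, possibly toxicity-flagged; inactive means the rest, including those meeting only one limit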
#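 System: HUVEC, human umbilical vein endothelial cells; quantity: 3,000 cells/well; buffer or medium: EGM-2 medium, gelatin-coated wells; dosing: single-point compound dose; detection: immunofluorescence imaging; evaluation: % PE-positive cells; benchmarks: TNF-alpha, DMSO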
# MLL AF4-AF9 inh: blocks AF4 peptide binding to human AF9. P42568. AlphaScreen, biotin-AF4 peptide binding to FLAG-AF9. inhibition, % at 10 µM. actives 0.47% (n = 350,000);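 active means every replicate reaching a set inhibition limit, whatever the replicate mean, cut at about 25% in these data; inconclusive means mean inhibition reaches that limit but some replicates miss it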;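 further: 0% = plate neutral control median and 100% = total signal loss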
# RAD54 inh: inhibitors of human RAD54 branch migration; RAD54 Holliday junction branch migration, FAM/BHQ fluorescence; inhibition, % at 10.4 µM; actives 0.14% (n = 360,000); Q92698;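 active means mean normalized replicate activity at least 40 and at least half of replicates scoring 40 or more; inconclusive means only one of the two criteria met; inactive means mean below 40 and under half of replicates reaching 40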;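 further: 0% = median of neutral control wells and 100% = median of positive control wells; inhibitors cause a drop in the FAM fluorescence signal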
# Target sequence (Q92698 whole entry, looked up): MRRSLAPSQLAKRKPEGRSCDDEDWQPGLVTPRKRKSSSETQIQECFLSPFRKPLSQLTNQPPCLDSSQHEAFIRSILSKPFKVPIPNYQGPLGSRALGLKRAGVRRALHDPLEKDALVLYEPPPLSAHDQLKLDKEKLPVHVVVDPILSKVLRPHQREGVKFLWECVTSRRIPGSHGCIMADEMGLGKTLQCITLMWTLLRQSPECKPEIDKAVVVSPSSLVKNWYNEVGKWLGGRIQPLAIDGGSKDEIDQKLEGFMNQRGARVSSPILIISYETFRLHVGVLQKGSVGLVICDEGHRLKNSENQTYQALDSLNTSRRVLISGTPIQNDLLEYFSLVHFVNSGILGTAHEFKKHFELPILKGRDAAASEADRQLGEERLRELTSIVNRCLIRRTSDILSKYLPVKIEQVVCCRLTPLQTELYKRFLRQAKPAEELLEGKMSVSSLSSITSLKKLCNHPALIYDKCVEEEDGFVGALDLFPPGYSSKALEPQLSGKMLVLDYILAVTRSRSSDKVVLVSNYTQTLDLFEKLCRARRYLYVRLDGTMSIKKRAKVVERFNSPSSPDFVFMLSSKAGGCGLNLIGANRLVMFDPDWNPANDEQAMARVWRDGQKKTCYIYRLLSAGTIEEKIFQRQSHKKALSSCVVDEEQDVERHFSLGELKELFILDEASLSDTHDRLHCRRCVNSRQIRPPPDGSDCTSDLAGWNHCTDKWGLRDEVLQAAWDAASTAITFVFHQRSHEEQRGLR
# RAD52 anneal inh: inhibitors of human RAD52 DNA annealing | P43351 | recombinant RAD52 DNA annealing, FRET fluorescence | inhibition, % at 18.7 µM | actives 0.46% (n = 360,000);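 active means every replicate showing at least 50% inhibition; inconclusive means mean inhibition at least 50% but not in every replicate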
# INS-1E GSIS act: primary screen for activators of insulin secretion dependent on glucose, INS-1E cells, GLuc reporter luminescence. activation, % at 16.6 µM. actives 0.61% (n = 370,000). INS-1E GLuc reporter insulin secretion, 2-3 h;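 active means lowest replicate activation of at least 40%, so every replicate reaches that level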;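 further: 0% = median of neutral control wells and 100% = median of IBMX positive control wells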
# DNA binding: counter-screen for Rad54 inhibitors: DNA binding compounds | shares compounds with RAD54 inh | AC50, µM (titrated, usually from 35 µM), for the others: at the highest dose activity change, negative = DNA binding | actives 8% (n = 460) | AID 651673 | Acridine orange-DNA displacement, fluorescence polarization, 20 min;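 active means signal drop giving an AC50 within twice the top valid tested concentration of each sample, actives reach about 35 µM in these data; inactive means activity opposite to expected, plus the rest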;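 further: polarization loss reports compound binding to salmon sperm DNA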
# Alpha interfer: interferes with the AlphaScreen assay signal. shares compounds with MLL AF4-AF9 inh. AlphaScreen interference counter-screen, signal luminescence. AC50, µM (doses to about 12 µM), for inactives: top-dose activity change, negative = inhibition. actives 45% (n = 530); cut-off not given, nearly all actives have AC50 up to about 14 µM
# DNA binder FP: counter-screen for RAD52 inhibitors: DNA binding compounds. shares compounds with RAD52 anneal inh. Salmon sperm DNA/acridine orange FP displacement. AC50, µM. actives 8% (n = 1,000). AID 652128;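 active means fitted half-maximal concentration for signal loss at or below twice the highest dose tested, in every separate run, actives reach about 64 µM in these data; inconclusive means runs disagree, or flat partial signal loss, or poor fit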
# * hit, by the source's call; i = inactive; ? = inconclusive; . = no result shown. Most compounds without a hit are left out; they make up all but 2.6% or so of the library.
SMILES,rRNA inh HTS,E-selectin induc,MLL AF4-AF9 inh,RAD54 inh,RAD52 anneal inh,INS-1E GSIS act,DNA binding,DNA binder FP,others
CN(C)CCCNc1nc2cc(-c3ccc4c(ccn4C)c3)sc2c(=O)n1C,7,0,8,54*,96*,-4,0%,i,
CCCCN(CC)CCCNC(=S)Nc1ccc2nc(N3CCN(C)CC3)cc(C)c2c1,8,.,26*,89*,92*,10,13%,i,
CC(=O)Nc1cc(-c2cccc(C(=O)NCCN(C)C)c2)cn2c(-c3ccc(S(C)(=O)=O)cc3)cnc12,13,0,0,56*,92*,1,-17%,i,
COc1ccc(C)c2sc(N(CCN(C)C)C(=O)c3ccc4ccccc4c3)nc12,-9,0,29*,52*,73*,-29,-16%,i,
CC(=O)Nc1cc(-c2ccc(N3CCN(C)CC3)cc2)cn2c(-c3cccc(C(C)=O)c3)cnc12,11,.,17,79*,70*,.,-2%,i,
C[C@@H]1CCCCO[C@@H](CN(C)S(=O)(=O)c2ccccc2)[C@@H](C)CN([C@H](C)CO)C(=O)c2cc(NC(=O)C3CCCCC3)ccc2O1,2,0,-3,-1,-14,3,.,.,
Cc1ccc2nc(C)cc(Nc3ccc4c(c3)OCCO4)c2c1,.,.,.,60*,.,.,-9%,.,
O=C(Nc1cccc(Cl)c1)c1cc(S(=O)(=O)N2CCOCC2)cs1,-5,-2,-2,50*,-9,.,-12%,.,
Cc1ccccc1S(=O)(=O)N1CC[C@@H]2[C@H]1c1cc(-c3ccc(C#N)cc3)ccc1N[C@@H]2CO,-3,1,-3,4,-93,9,.,.,
Cc1cc(Nc2ccc3c(c2)OCCO3)c2cccc(C)c2n1,.,.,.,65*,.,37,9%,.,
CC(C)CC#Cc1ccc2c(c1)O[C@@H](CN(C)C(=O)c1cccc(F)c1)[C@@H](C)CN([C@H](C)CO)S2(=O)=O,3,-1,1,11,18,-2,.,.,
C[C@H]1CN([C@@H](C)CO)S(=O)(=O)c2ccc(-c3cccc(F)c3)cc2O[C@H]1CN(C)CC1CC1,-2,0,7,8,8,3,.,.,
C[C@@H]1CN([C@@H](C)CO)C(=O)c2cc(NC(=O)Nc3ccccc3)ccc2O[C@@H](C)CCCCO[C@@H]1CN(C)Cc1ccncc1,-5,0,.,.,.,-20,.,.,
CN(C)CCNC(=O)c1cccc(-c2cnc3c(NC=O)cc(-c4ccc(F)cc4)cn23)c1,-33,3,13,55*,92*,10,1%,i,
CCN(CC)Cc1cc2[nH]c3c4ccc(Cl)cc4ncc3c2cc1OC,6,0,12,101*,102*,12,6%,i,
CCOC(=O)c1cnc2c(Cl)c(Cl)ccc2c1NCCN1CCOCC1,10,0,-9,-3,-35,-3,.,.,
C[C@H](CO)N1C[C@H](C)[C@@H](CN(C)Cc2ccc(Cl)c(Cl)c2)Oc2ccc(NS(=O)(=O)c3cccs3)cc2CC1=O,-4,-4,5,0,36,-25,.,.,
CC(=O)Nc1cc(-c2cccc(C(=O)NCCN(C)C)c2)cn2c(-c3ccccc3)cnc12,5,0,-8,64*,90*,-6,4%,i,
COC(=O)Cn1c(=NC(=O)c2sc3ccccc3c2Cl)sc2cc(S(N)(=O)=O)ccc21,12,.,-5,.,-7,3,.,.,
NC1CCN(c2c(F)cc3c(=O)c(C(=O)O)cn(C4CC4)c3c2Cl)C1 (stereo unspecified),-57,.,-7,?,-10,7,8%,.,
O=C(c1cc(COc2cccc(C(F)(F)F)c2)on1)N1CCc2ccccc2C1,-22,.,-2,-3,0,8,.,.,
COc1ccc(S(=O)(=O)Nc2ccc3c(c2)C(=O)N([C@@H](C)CO)C[C@H](C)[C@H](CN(C)S(=O)(=O)c2cn(C)cn2)OCCCC[C@@H](C)O3)cc1,-1,2,-1,-2,-2,4,.,.,
COc1ccc2c3c([nH]c2c1)[C@H](CO)N(C(=O)C1CCCC1)CC31CCN(C)CC1,7,0,3,.,-3,1,.,.,
O=C(CC(F)(F)F)N1C[C@@H]2[C@H](c3ccccc31)[C@H](CO)N2C(=O)C1CCCC1,-3,0,-2,-8,2,-6,.,.,
COc1cc(Nc2c3ccccc3nc3ccccc23)cc(OC)c1OC,-25,0,31*,76*,55*,-15,-13%,i,Alpha interfer=13µM*
SMILES,rRNA inh HTS,E-selectin induc,MLL AF4-AF9 inh,RAD54 inh,RAD52 anneal inh,INS-1E GSIS act,DNA binding,DNA binder FP,others
CN(C)CCn1cnc2c(c1=N)C(c1ccccc1)c1ccc3ccccc3c1O2 (stereo unspecified),-67,0,20,17,-21,-13,.,i,
COc1ccc(-c2cc(NC=O)c3ncc(-c4cccc(C(=O)NCCN(C)C)c4)n3c2)cc1,0,0,26*,69*,90*,29,17%,i,Alpha interfer=-25%
O=C(Nc1ccccc1F)N1C[C@H]2[C@@H](c3ccccc31)[C@@H](CO)N2C(=O)Cc1ccccc1,4,0,-1,2,-8,-3,.,.,
Cc1cc(NC(=O)C2CC(=O)N(c3ccccc3C)C2)no1 (stereo unspecified),8,0,0,-1,-12,0,.,.,
CN1c2ccc(-c3ccccc3F)cc2[C@@H]2[C@@H](CCN2C(=O)NC2CCCCC2)[C@H]1CO,-37,1,9,.,-17,-9,.,.,
COc1ncccc1-c1cc2nc(NCCCN(C)C)n(C)c(=O)c2s1,-8,0,4,90*,75*,-1,-19%,63µM*,
CN1CCN(CC(=O)Nc2nc(-c3c[nH]c4ccccc34)cs2)CC1,-2,3,?,93*,96*,7,-8%,i,
O=C(C[C@H]1CC[C@H]2[C@@H](COC[C@@H](O)CN2CC2CCOCC2)O1)NCC1CC1,4,0,-1,3,7,6,.,.,
COc1cc(NC(=O)c2cccnc2Sc2ccc(C)c(C)c2)cc(OC)c1OC,.,.,.,?,.,-15,-3%,.,
